Laboratory results taken from ChEMBL document CHEMBL1126822, “7 alpha-Methyl- and 11 beta-ethoxy-substitution of [125I]-16 alpha-iodoestradiol: effect on estrogen receptor-mediated target tissue uptake” (J Med Chem, 1993).

Target: Estrogen receptor (Mus musculus) (UniProt O08537+P19785)
Experiment: Binding affinity at murine estrogen receptor by [3H]estradiol displacement.
Format: protein assay
Summary of the method: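 Competitive binding in murine uterine cytoplasmic extracts, incubated 18 h at 0-4 °C with 20 nM [3H]estradiol, with or without competing steroids from 2 nM to 20 μM. RBA = 100 × ratio of competitor to unlabeled estradiol concentration giving 50% competition of specific [3H]estradiol binding. Mean of three experiments with SD.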

Chain of Estrogen receptor (Mus musculus) (O08537 whole entry, looked up): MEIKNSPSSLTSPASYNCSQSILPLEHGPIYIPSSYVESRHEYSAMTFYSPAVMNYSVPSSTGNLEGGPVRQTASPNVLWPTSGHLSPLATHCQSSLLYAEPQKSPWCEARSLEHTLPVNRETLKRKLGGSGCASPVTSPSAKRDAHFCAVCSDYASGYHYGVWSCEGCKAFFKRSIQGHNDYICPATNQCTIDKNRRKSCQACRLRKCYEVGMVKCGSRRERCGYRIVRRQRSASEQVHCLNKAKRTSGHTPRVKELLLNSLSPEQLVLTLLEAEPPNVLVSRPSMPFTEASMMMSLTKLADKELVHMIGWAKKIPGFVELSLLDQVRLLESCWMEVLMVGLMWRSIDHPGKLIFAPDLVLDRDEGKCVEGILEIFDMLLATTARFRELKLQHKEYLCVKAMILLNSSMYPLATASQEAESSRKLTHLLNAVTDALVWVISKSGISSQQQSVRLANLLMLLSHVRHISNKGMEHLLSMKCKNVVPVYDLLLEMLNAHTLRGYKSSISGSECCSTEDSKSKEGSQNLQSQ
Chain of Estrogen receptor (Mus musculus) (P19785 whole entry, looked up): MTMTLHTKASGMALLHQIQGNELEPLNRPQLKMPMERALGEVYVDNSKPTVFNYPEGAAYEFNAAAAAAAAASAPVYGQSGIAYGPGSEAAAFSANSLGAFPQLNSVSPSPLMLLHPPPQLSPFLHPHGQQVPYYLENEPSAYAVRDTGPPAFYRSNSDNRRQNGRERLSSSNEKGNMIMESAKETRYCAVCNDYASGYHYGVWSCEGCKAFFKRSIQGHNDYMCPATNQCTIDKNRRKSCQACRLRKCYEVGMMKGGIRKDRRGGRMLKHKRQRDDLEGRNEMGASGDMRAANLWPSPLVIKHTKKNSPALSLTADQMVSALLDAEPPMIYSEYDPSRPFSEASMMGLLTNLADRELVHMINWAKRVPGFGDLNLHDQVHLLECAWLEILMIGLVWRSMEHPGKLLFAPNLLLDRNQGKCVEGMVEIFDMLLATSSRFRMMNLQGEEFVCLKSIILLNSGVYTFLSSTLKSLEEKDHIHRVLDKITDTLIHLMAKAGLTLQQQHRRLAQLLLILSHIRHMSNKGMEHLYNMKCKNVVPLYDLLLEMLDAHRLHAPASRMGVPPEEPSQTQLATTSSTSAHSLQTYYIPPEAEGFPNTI

Compound | relative binding affinity (RBA)
CCO[C@H]1C[C@]2(C)[C@@H](O)[C@H](Br)C[C@H]2[C@@H]2CCc3cc(O)ccc3[C@H]21 | 16.8
CCO[C@H]1C[C@]2(C)[C@@H](O)[C@@H](Br)C[C@H]2[C@@H]2CCc3cc(O)ccc3[C@H]21 | 0.6
CCO[C@H]1C[C@]2(C)C(=O)[C@H](Br)C[C@H]2[C@@H]2CCc3cc(O)ccc3[C@H]21 | 0.8
CCO[C@H]1C[C@]2(C)[C@H](O)[C@H](Cl)C[C@H]2[C@@H]2CCc3cc(O)ccc3[C@H]21 | 0.8
CCO[C@H]1C[C@]2(C)[C@H](O)[C@H](Br)C[C@H]2[C@@H]2CCc3cc(O)ccc3[C@H]21 | 1.1
CCO[C@H]1C[C@]2(C)C(=O)[C@H](Cl)C[C@H]2[C@@H]2CCc3cc(O)ccc3[C@H]21 | 0.8
CCO[C@H]1C[C@]2(C)[C@@H](O)[C@H](Cl)C[C@H]2[C@@H]2CCc3cc(O)ccc3[C@H]21 | 14.9

Next, values leading:

relative binding affinity (RBA) | Compound
4.3 | C[C@@H]1Cc2cc(O)ccc2[C@H]2CC[C@]3(C)[C@@H](O)[C@@H](Cl)C[C@H]3[C@H]12
71.5 | C[C@@H]1Cc2cc(O)ccc2[C@H]2CC[C@]3(C)[C@@H](O)[C@H](Cl)C[C@H]3[C@H]12
33.8 | C[C@@H]1Cc2cc(O)ccc2[C@H]2CC[C@]3(C)C(=O)[C@H](Cl)C[C@H]3[C@H]12
16.6 | C[C@@H]1Cc2cc(O)ccc2[C@H]2CC[C@]3(C)[C@H](O)[C@H](Cl)C[C@H]3[C@H]12
28.4 | C[C@@H]1Cc2cc(O)ccc2[C@H]2CC[C@]3(C)C(=O)[C@H](Br)C[C@H]3[C@H]12
5.3 | C[C@@H]1Cc2cc(O)ccc2[C@H]2CC[C@]3(C)C(=O)[C@@H](Br)C[C@H]3[C@H]12
79.1 | C[C@@H]1Cc2cc(O)ccc2[C@H]2CC[C@]3(C)[C@@H](O)[C@H](Br)C[C@H]3[C@H]12
20 | CO[C@H]1C[C@]2(C)[C@@H](O)[C@H](Br)C[C@H]2[C@@H]2CCc3cc(O)ccc3[C@H]21
7.1 | C[C@@H]1Cc2cc(O)ccc2[C@H]2CC[C@]3(C)[C@@H](O)[C@@H](Br)C[C@H]3[C@H]12
13.6 | C[C@@H]1Cc2cc(O)ccc2[C@H]2CC[C@]3(C)[C@H](O)[C@H](Br)C[C@H]3[C@H]12
